Rows were chosen to be rich in hits. Some 2.6% of all compounds tested hit in one or more screens of this group.
VIM-2 inh: VIM-2 metallo-beta-lactamase inhibitors, primary screen, biochemical, epi-absorbance readout, Pseudomonas aeruginosa enzyme; purified VIM-2, nitrocefin hydrolysis, epi-absorbance fluorescence; inhibition, % at 5.6 µM; 290,000 tested, 0.89% active; AID 1527, 2009;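 active means inhibition above the mean of all tested compounds plus 3 SD, cutoff set per screening run, cut at about 7.5% in these data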;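 further: red hydrolysis product quenches plate fluorescence so inhibitors raise well fluorescence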
PHOSPHO1 block: PubChem AID 1565. Phosphoethanolamine/phosphocholine phosphatase (Homo sapiens), Q8TCT1. recombinant PHOSPHO1, absorbance phosphatase assay. inhibition, % at 13.3 µM. 290,000 tested, 1.1% active; in the data active means inhibition above about 60%
Calb FLC: C. albicans growth inhibition with fluconazole, primary screen, CaCi-2 strain, Alamar Blue fluorescence | growth inhibition, % (no concentration beside the values) | 300,000 tested, 0.57% active | C. albicans CaCi-2 + fluconazole, 48 h | AID 1979, 2009;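 active means growth inhibition above about 58% in most replicates, limit read from the data, passing the limit was not always enough; inconclusive means exactly half the replicates above a set limit; inactive means most replicates below a set limit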;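 further: all wells also contain fluconazole at 8 µg/ml as a sub-toxic cotreatment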
ARFGAP1 inh: inhibitors of rat ARFGAP1 GAP activity, primary screen, biochemical, fluorescence polarization, GDP tracer | 360,000 tested, 0.26% active | AID 651572, 2012 | inhibition, % at 16.5 µM | ADP-ribosylation factor GTPase-activating protein 1 (Rattus norvegicus), Q62848 | Arfgap1-stimulated ARF1 GTP hydrolysis, GDP FP detection;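 active means inhibition above a per-plate limit, mean inhibition of low control wells plus 3 SD, cut at about 25% in these data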
Target sequence (Q62848 1-136 limits assumed): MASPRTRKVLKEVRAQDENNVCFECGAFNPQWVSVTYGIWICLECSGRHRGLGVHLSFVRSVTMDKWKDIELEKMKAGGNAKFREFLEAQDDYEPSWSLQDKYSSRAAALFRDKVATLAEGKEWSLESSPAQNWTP
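Material – truncated rat Arfgap1 GAP domain · Buffer or medium – HEPES-based buffer, pH 7.5 · Reagent – human ARF1(Δ1-17)-GTP substrate · Dosing – 16.5 µM single point, 1.26% DMSO · Schedule – GTP hydrolysis reaction 2 h at 25 °C · Technique – GDP detection by fluorescence polarization · Benchmarks – No-Arfgap1 wells (100%) versus DMSO full-reaction wells (0%) · Repeats – single replicate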
ASAP1 inh: inhibitors of human ASAP1 ArfGAP activity, primary screen, biochemical, fluorescence polarization; Arf-GAP with SH3 domain, ANK repeat and PH domain-containing protein 1 (Homo sapiens), …; ASAP1-stimulated ARF1 GTP hydrolysis, GDP FP detection; inhibition, % at 16.5 µM; 360,000 tested, 0.19% active; AID 624377, 2012; in the data active means inhibition above about 25%
Target sequence (Q9ULH1 325-724 limits assumed): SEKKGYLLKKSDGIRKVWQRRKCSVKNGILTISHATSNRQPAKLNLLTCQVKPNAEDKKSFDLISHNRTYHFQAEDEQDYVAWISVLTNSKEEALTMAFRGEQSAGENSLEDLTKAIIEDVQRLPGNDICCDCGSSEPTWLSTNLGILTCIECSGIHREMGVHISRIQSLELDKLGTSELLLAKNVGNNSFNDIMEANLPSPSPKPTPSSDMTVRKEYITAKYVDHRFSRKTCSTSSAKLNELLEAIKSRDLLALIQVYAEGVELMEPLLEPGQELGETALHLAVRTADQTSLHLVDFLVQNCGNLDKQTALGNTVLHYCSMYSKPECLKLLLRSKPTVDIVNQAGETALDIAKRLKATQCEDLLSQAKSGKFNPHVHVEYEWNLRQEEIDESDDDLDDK
IMP-1 inhibitor: IMP-1 metallo-beta-lactamase inhibitors, primary screen, biochemical, epi-absorbance readout, Pseudomonas aeruginosa enzyme; inhibition, % at 5.6 µM; 290,000 tested, 0.45% active; AID 1556, 2009; purified IMP-1, nitrocefin hydrolysis, epi-absorbance fluorescence; metallo-beta-lactamase IMP-1 (Pseudomonas aeruginosa);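 active means inhibition above the mean plus 3 SD of all compounds in the same screening run, cut at about 4.5% in these data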
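Assay system: purified recombinant IMP-1 beta-lactamase. Input: IMP-1 0.2 nM before substrate addition. Buffer or medium: Zinc- and detergent-supplemented HEPES buffer, pH 7.1. Schedule: 25 °C, 15 min preincubation, 25 min reaction. Signal: Epi-absorbance fluorescence, 480 nm excitation, 530 nm emission. Evaluation: percent inhibition from optical density relative to buffer-blank wells.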
A number is an active result; 0 = inactive; ? = inconclusive; - = no result given.

SMILES	VIM-2 inh	PHOSPHO1 block	Calb FLC	ARFGAP1 inh	ASAP1 inh	IMP-1 inhibitor
CCCN1CCCCC(NC(=O)OC(C)(C)C)C1=O (stereo unspecified)	-	-	-	0	0	-
COc1ccc(C2CC(=O)C=C(NCc3ccc4c(c3)OCO4)C2)cc1 (stereo unspecified)	0	61	0	0	0	0
Cc1cc(C)cc(OCC(=O)NNC(=S)NC(=O)C2CC2)c1	0	0	119	0	0	0
CC(NC(=O)Cc1ccc(-c2ccccc2)cc1)c1ccccc1 (stereo unspecified)	0	0	0	0	0	5.0
O=C(N/N=C/c1cc(Br)ccc1O)c1ccncc1	0	0	0	0	0	0
CCOc1cc(C(C(=O)NCC2CCCO2)N(C(=O)Cn2nnc3ccccc32)c2ccc(OC)c(OC)c2)ccc1O (stereo unspecified)	0	0	0	0	0	0
Cc1nnc2ccc(-c3cccc(NC(=O)c4ccc(Br)o4)c3)nn12	10	0	0	0	0	0
Cc1cc(C)n2c(NC3CCCCC3)c(-c3cccnc3)nc2n1	-	-	-	0	0	-
Cc1ccc(Cl)c2c(N=Nc3ccccc3)c(O)[nH]c12	0	0	0	0	0	4.6
O=C(N/N=C/c1ccc(O)c(Br)c1)c1cc2c(ccc3ccccc32)o1	0	0	0	0	0	0
O=C(N/N=C\c1c(O)ccc2ccccc12)c1ccc(O)cc1	0	0	0	0	0	0
O=C(C(=O)N1CCC(CNS(=O)(=O)c2ccc(C(F)(F)F)cc2)CC1)c1cccs1	-	-	-	0	0	-
COCCN1Cc2cc(C(=O)OC)c3c(c2C1=O)c1cc(OC)ccc1n3S(=O)(=O)c1ccc(F)cc1	-	-	-	0	0	-
CC1(C)CC(N2CCN(c3ccccc3)CC2)=CC(=[N+]2CCCC2)C1	0	86	94	0	0	0
CCCCCCN1C[C@@H](n2cc(C3CC3)nn2)[C@H](O)C[C@@H]1c1ccc(OC)cc1	-	-	-	0	0	-
CCCOC(=O)/C(=C\c1ccc([N+](=O)[O-])o1)NC(=O)c1ccccc1	0	0	89	0	0	0
COc1ccc(C2C(C(=O)c3cccs3)=C(O)C(=O)N2c2nncs2)cc1 (stereo unspecified)	0	71	116	0	0	0
COC(=O)c1ccc(CSc2ccc3nnc(-c4ccc(F)cc4)n3n2)o1	0	0	-	0	0	0
Cn1c(CNC(=O)c2ccco2)nnc1SCC(=O)Nc1cccc(Br)c1	0	93	0	0	0	0
CN1CCN(C(=O)CCCN2C(=O)/C(=C/c3cccc(Br)c3)SC2=S)CC1	12	0	0	0	0	0
CCOC(=O)c1c(C)c(C(=O)NCc2ccc3c(c2)OCO3)c(C)n1CC	0	0	0	0	0	0
COc1cc(C(c2nnnn2C2CCCC2)N2CCc3ccccc3C2)ccc1O (stereo unspecified)	0	77	0	0	0	0
O=C(COc1ccc(Cl)cc1)Nc1ccc(C(=O)NCc2cccnc2)cc1	0	0	0	-	-	0
COc1ccc(N=C2S/C(=C\c3ccc(Cl)c([N+](=O)[O-])c3)C(=O)N2CCN(C)C)cc1	0	0	0	0	0	0
O=C(COc1ccc2c(c1)CCC2)NCc1cccc(Cl)c1	0	0	71.5	0	0	0
SMILES	VIM-2 inh	PHOSPHO1 block	Calb FLC	ARFGAP1 inh	ASAP1 inh	IMP-1 inhibitor
CCC1=NN2C(=N)/C(=C\c3ccc(SCc4ccco4)o3)C(=O)N=C2S1	0	83	0	0	0	0
O=C(CSc1nnc(-c2ccco2)c(-c2ccco2)n1)Nc1ccccc1	0	64	0	0	0	0
CCOC(=O)c1ccc(NC(=S)N(CCCN2CCN(C)CC2)Cc2cccs2)cc1	0	0	0	0	0	0
O=C(N/C(=C/c1cccs1)C(=O)N1CCOCC1)c1cccs1	0	60.0	0	0	0	0
Nc1[nH]c(C(=O)c2ccccc2)c(-c2ccc3c(c2)OCO3)c1C(=O)NCCc1c[nH]c2ccccc12	-	-	-	0	0	-
CN1C(=S)SC(N(O)C(=O)Nc2cccc3ccccc23)C1(C)C (stereo unspecified)	0	63	0	0	0	0
O=C(O)c1cc([N+](=O)[O-])ccc1NCc1ccccn1	-	-	-	0	0	-
Cc1ccc(S(=O)(=O)Nc2ccc(O)c3ncccc23)cc1	0	0	99	0	0	0
Cc1ccccc1C(=O)c1cccn1CC(=O)NCc1ccccc1	0	0	0	0	0	0
CC(=O)NC(c1ccc(Cl)cc1)c1ccc2cccnc2c1O (stereo unspecified)	-	-	-	0	0	-
O=C(COc1cc2oc(=O)c3c(c2cc1Cl)CCC3)N1C[C@H]2C[C@@H](C1)c1cccc(=O)n1C2	11	0	0	0	0	0
CCCCNC(=O)C1(C)CCN1Cc1ccc(C#N)cc1 (stereo unspecified)	-	-	-	0	0	-
CC(C)C[C@H]1CN=C(Nc2ccccc2)N1CCCC1CCCC1	0	0	0	0	0	0
Cc1[nH]c2ccccc2c1C(=O)C(=O)N1CCN(C)CC1	0	68	0	0	0	0
O=C(Nc1ccc(Cl)cc1)c1cccnc1N1CCCCC1	0	0	0	0	0	20.3
O=C(OCc1csc(-c2ccccc2)n1)c1cccs1	0	63.2	0	0	0	0
COc1cc(CNC(=O)c2ccccc2NC(=O)C2=C(C)OCCS2)cc(OC)c1OC	0	0	0	0	0	0
COc1ccccc1Nc1c2c(nc3ccccc13)CCC2	9.4	-	0	0	0	0
Cc1ccccc1NC(=O)N(C)[C@H]1C[C@H]2c3[nH]c4c(-c5ccc6c(c5)OCO6)cccc4c3CCN2C(=O)[C@H]1[C@H](C)O	-	-	-	0	0	-
Cc1cc(C(=O)CSc2nc3ccccc3o2)c(C)n1CC1CCCO1 (stereo unspecified)	0	93	0	0	0	0
COC(=O)c1cc(C)sc1NC(=O)c1cccnc1	0	0	110	0	0	0
Cc1ccc(N2CC(C)Cn3c2nc2c3c(=O)[nH]c(=O)n2C)cc1C (stereo unspecified)	8.7	0	0	0	0	0
O=c1ccn(C2CC(O)C(COC(c3ccccc3)(c3ccccc3)c3ccccc3)O2)c(=O)[nH]1 (stereo unspecified)	-	-	-	0	0	-
Cc1ccc(C(Nc2ccccc2)c2ccc3ccc(C)nc3c2O)c(C)c1 (stereo unspecified)	-	-	-	0	0	-
O=C(NCc1ccco1)c1[nH]c(C(F)(F)F)nc1-c1ccccc1	-	-	-	0	0	-
Cc1c(OCC(=O)N2C[C@H]3C[C@@H](C2)c2cccc(=O)n2C3)ccc2c3c(c(=O)oc12)CCC3	12	0	0	0	0	0
Cc1cc(Nc2ccccc2)n(-c2ccc(C(=O)O)cc2)n1	0	0	0	0	0	0
O=C(Nc1ccccn1)c1cc2ccccc2cc1O	0	0	0	-	-	0

Bioassay records (PubChem BioAssay)
